Measured values taken from PMC7771250 (ACS Infectious Diseases, 2020).
Read-outs that look alike come from different tables or passages of the source.

How the values were obtained:
SARS-CoV-2 [1] = format: cell-based; conditions: EpiAirway, positive control
Vero E6 cells [2] = conditions: for cell toxicity in the CPE counter assay: Vero E6, up to 30.0 μM; for cytotoxicity (reduction of cell viability): at 30.0 μM; for CC50: read-out: CPE CC50, uninfected Vero E6, 72 h
[3] = tested on: human bronchial epithelial cells; conditions: LDH release, 24 and 96 h
SARS-CoV-2 [4] = experiment: microbe, parasite or virus in culture; format: cell-based, SARS CoV-2 (USA_WA1/2020); conditions: Severe acute respiratory syndrome coronavirus 2, Vero C1008, 72 h, read-out: CPE EC50, Vero E6, 72 h; table: mean ± confidence interval
in vitro = conditions: human
LC3B [5] = experiment: LC3B immunostaining autophagy assay in Vero E6 cells; format: cell-based, monkey; conditions: Vero E6, about 16 h; for LC3B spot accumulation: 50 to 0.02 μM
Outline: (§1)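 Cells were seeded overnight to 60% confluence and dosed at 8 points, 1:3 from 50 μM to 0.02 μM. They were fixed in ice-cold methanol for 10 min at −30 °C, blocked, and stained with rabbit anti-LC3B for 2 h at RT, AlexaFluor-647 anti-rabbit for 1 h, and Hoechst. Six fields per well were imaged. Spot count was normalized to DMSO (0%) and a reference (100%). Points with viability below 20% were excluded.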

acidic organelles = experiment: LysoTracker Deep Red staining in Vero E6 cells; format: cell-based, monkey
Vero E6 cells [6] = experiment: Cell; format: cell-based, monkey
[7] = cited from earlier work; for T1/2: 85 (chloroquine)
Vero E6 cells [8] = conditions: drug-repurposing screen in Vero E6 cells; cited from earlier work
LC3B [9] = experiment: LC3B immunostaining autophagy assay, average of four cell lines; format: cell-based; conditions: for EC50: 16 h, read-out: autophagy EC50
SARS-CoV-2 [10] = conditions: Vero E6, OpenData Portal screening data, Figure S14; cited from earlier work
Vero E6 cells [11] = conditions: Vero E6, OpenData Portal screening data, Figure S14; cited from earlier work
[12] = cited from earlier work
[13] = tested on: SARS-CoV-2 spike pseudotyped particle (PP); experiment: microbe, parasite or virus in culture; format: cell-based; conditions: Severe acute respiratory syndrome coronavirus 2, HEK-293T, 48 h, read-out: PP EC50
LC3B [14] = experiment: LC3B immunostaining autophagy assay in Huh-7.5 cells; format: cell-based, human
Outline: as §1

SARS-CoV-2 [15] = conditions: similar CPE assay with SARS-CoV-2 in Vero E6 cells; cited from earlier work

With `CCC(CC)COC(=O)[C@H](C)N[P@](=O)(OC[C@H]1O[C@@](C#N)(c2ccc3c(N)ncnn23)[C@H](O)[C@@H]1O)Oc1ccccc1` [remdesivir] the “reduction of viral titers” value (SARS-CoV-2 [1]) was “highly effective in reducing viral titers”, the “cell toxicity in the CPE counter assay” value (Vero E6 cells [2]) was “no apparent cytotoxicity” and the “cytotoxicity in EpiAirway” value [3] was “without any cytotoxicity”. For the same compound, the EC50 (SARS-CoV-2 [4]) was 7.04 µM.

In the case of `CN(C)CCCN1c2ccccc2CCc2ccc(Cl)cc21` [clomipramine], the CC50 (in vitro) is reported as 18.6 ± 0.29 µM, the “increase of LC3B spot count” value (LC3B [5]; normalized to DMSO (0%) and CQ (100%)) is reported as 40% and the “cytotoxicity (reduction of cell viability)” value (Vero E6 cells [2]; Vero E6) is reported as “less than 20%”. The CC50 (Vero E6 cells [2]) was greater than 30 µM, the “LysoTracker staining” value (acidic organelles) was “dramatic elevations in LysoTracker relative spot intensity” and the “cytotoxicity on the basis of nuclei counts” value (Vero E6 cells [6]; Vero E6, at 50 μM) was “not cytotoxic”. The “Vd” value [7] was “high Vd”, the CC50 (Vero E6 cells [8]) was greater than 30 µM and the “LC3B increase across the cell lines” value (LC3B [9]; Vero E6, HeLa, HEK293T, Huh-7.5) was “effective in increasing LC3B in all cell lines except for Vero E6”.

In the case of `CC(C)(O)CNc1ncc(-c2ccnc(Nc3ccnc(Cl)c3)n2)c(CC2CC2)n1` [VPS34-IN-1], the “SARS-CoV-2 CPE inhibition” value (SARS-CoV-2 [10]) is listed as “potently inhibited the SARS-CoV-2 CPE at concentrations that were not cytotoxic” and the “cytotoxicity” value (Vero E6 cells [11]) is listed as “cytotoxicity was observed at higher concentrations”.

For `CO/C1=C\C(C)=C\[C@@H](C)[C@@H](O)[C@@H](C)C/C(C)=C/C=C/[C@H](OC)[C@@H]([C@@H](C)[C@@H](O)[C@H](C)[C@@]2(O)C[C@@H](O)[C@H](C)[C@@H](C(C)C)O2)OC1=O` [Bafilomycin A1], the “SARS-CoV-2 CPE inhibition” value (SARS-CoV-2 [10]) is given as “able to block SARS-CoV-2 CPE at nontoxic nanomolar concentrations” and the “cytotoxicity” value (Vero E6 cells [11]) is given as “highly cytotoxic”.

For `CCN(CC)CCNc1ccc(CO)c2sc3ccccc3c(=O)c12` [hycanthone], the “absorption” value ([12]; monkey) is given as “well-absorbed in monkey”, the T1/2 ([12]; species not given, human data lacking) is given as 0.12 to 0.21 days and the CC50 (in vitro) is given as 11.7 ± 0.49 µM. For the same compound, the “LC3B spot accumulation” value (LC3B [5]) was “maximal spot counts”, the “cytotoxicity (reduction of cell viability)” value (Vero E6 cells [2]; Vero E6) was roughly 100% and the cells killed (Vero E6 cells [6]; Vero E6, at 50 μM) was “approximately 60%”. It also gave an EC50 (SARS-CoV-2 [4]) of 5.79 ± 0.26 µM, an EC50 (LC3B [9]) of 7.35 ± 4.7 µM and an EC50 [13] of 1.88 ± 0.08 µM.

For `OC(c1cc(C(F)(F)F)nc2c(C(F)(F)F)cccc12)C1CCCCN1` (centres unmarked) [mefloquine], the CC50 (in vitro) was 5.4 ± 0.01 µM, the “LC3B spot accumulation” value (LC3B [5]) was “ineffective at inducing LC3B spot accumulation” and the cytotoxicity (Vero E6 cells [2]; at 15.0 to 30.0 μM, Vero E6) was 100%. The “LysoTracker staining” value (acidic organelles) was “dramatic elevations in LysoTracker relative spot intensity”, the “cytotoxicity on the basis of nuclei counts” value (Vero E6 cells [6]; Vero E6, at 50 μM) was “completely toxic” and the “toxicity in the LysoTracker assay” value (Vero E6 cells [6]; Vero E6, highest concentration (50 μM)) was “toxic at the highest concentration”. The CC50 (Vero E6 cells [8]) was greater than 18.5 µM, the EC50 (SARS-CoV-2 [4]) was 3.85 ± 0.24 µM and the EC50 (LC3B [14]; Homo sapiens, Huh7.5, read-out: autophagy EC50) was 7.3 µM. The “LC3B spot counts” value (LC3B [14]; Huh-7.5) was “increased LC3B spot counts even at low concentrations”, the EC50 (SARS-CoV-2 [15]) was 7.11 µM and the EC50 [13] was 8.84 ± 0.64 µM.

With `CCN(CC)CCCC(C)Nc1ccnc2cc(Cl)ccc12` (centres unmarked) [chloroquine] the CC50 (in vitro) was 12 ± 0.51 µM, the “cell toxicity in the CPE counter assay” value (Vero E6 cells [2]) was “no associated cell toxicity” and the CC50 (Vero E6 cells [2]) was greater than 30 µM. The T1/2 ([7]; 86 (hydroxychloroquine)) was 30 to 60 days, the plasma bound [7] was 50–70% and the EC50 (SARS-CoV-2 [4]) was 2.01 µM. For the same compound, the EC50 (SARS-CoV-2 [15]) was 42 µM, the EC50 (LC3B [9]) was 3.29 ± 1.86 µM and the EC50 [13] was 1.37 ± 0.1 µM.

In the case of `CCN(CCO)CCCC(C)Nc1ccnc2cc(Cl)ccc12` (centres unmarked) [hydroxychloroquine], the CC50 (in vitro) is reported as 16.7 ± 20.3 µM, the “cell toxicity in the CPE counter assay” value (Vero E6 cells [2]) is reported as “no associated cell toxicity” and the CC50 (Vero E6 cells [2]) is reported as greater than 30 µM. The T1/2 ([7]; 86 (hydroxychloroquine)) was roughly 40 days, the “absorption” value ([7]; ref 82 (clomipramine), 86 (hydroxychloroquine)) was “rapid and complete absorption” and the EC50 (SARS-CoV-2 [4]) was 4.47 µM. The EC50 (SARS-CoV-2 [15]) was 9.21 µM, the EC50 (LC3B [9]) was 6.55 ± 6.67 µM and the EC50 [13] was 2.19 ± 0.07 µM.
